Assays:
NCI-H522 = experiment: Growth inhibition of human NCI-H522 cells assessed as cell growth at 10 uM after 48 hrs by sulforhodamine B assay; assay type: functional; conditions: NCI-H522, 48 h, read-out: Activity
In short: (§1)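 NCI 60-cell-line panel screen (nine cancer types). Compounds added at single concentration 10^-5 M, cultures incubated 48 h; growth inhibition percentages reported.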

COLO 205 = experiment: Growth inhibition of human COLO205 cells assessed as cell growth at 10 uM after 48 hrs by sulforhodamine B assay; assay type: functional; conditions: COLO 205, 48 h, read-out: Activity; in short: as §1
SF-268 = experiment: Growth inhibition of human SF268 cells assessed as cell growth at 10 uM after 48 hrs by sulforhodamine B assay; assay type: functional; conditions: SF-268, 48 h, read-out: Activity; in short: as §1
HL-60 = experiment: Cytotoxicity in human HL60 cells assessed as reduction in cell viability incubated for 48 hrs by MTT assay; assay type: functional, cell-based; conditions: HL-60, 48 h
In short: (§2)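 HepG2 and HL60 (ATCC) grown in DMEM with 10% FBS, 2 mM L-glutamine, penicillin/streptomycin, amphotericin B at 37 °C, 5% CO2. Samples dissolved in DMSO, diluted thousandfold in assay. Cells seeded in serum-free medium, treated with serial concentrations 48 h; MTT 4 h, formazan dissolved in acidified isopropanol, A570. Triplicates averaged; viability relative to untreated/vehicle control.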

HL-60(TB) = experiment: Growth inhibition of human HL-60(TB) cells assessed as cell growth at 10 uM after 48 hrs by sulforhodamine B assay; assay type: functional; conditions: HL-60, 48 h, read-out: Activity
In short: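 Screened by the NCI in its 60-cell-line panel covering nine cancer types, including leukemia. Compounds were added at a single concentration, and the cultures were incubated for 48 h. Results are reported as percent growth inhibition.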

HOP-92 = experiment: Growth inhibition of human HOP92 cells assessed as cell growth at 10 uM after 48 hrs by sulforhodamine B assay; assay type: functional; conditions: HOP-92, 48 h, read-out: Activity; in short: as §1
LOX IMVI = experiment: Growth inhibition of human LOXIMVI cells assessed as cell growth at 10 uM after 48 hrs by sulforhodamine B assay; assay type: functional; conditions: read-out: Activity; in short: as §1
ACHN = experiment: Growth inhibition of human ACHN cells assessed as cell growth at 10 uM after 48 hrs by sulforhodamine B assay; assay type: functional; conditions: read-out: Activity; in short: as §1
MDA-MB-468 = experiment: Growth inhibition of human MDA-MB-468 cells assessed as cell growth at 10 uM after 48 hrs by sulforhodamine B assay; assay type: functional; conditions: MDA-MB-468, 48 h, read-out: Activity; in short: as §1
OVCAR-4 = experiment: Growth inhibition of human OVCAR4 cells assessed as cell growth at 10 uM after 48 hrs by sulforhodamine B assay; assay type: functional; conditions: OVCAR-4, 48 h, read-out: Activity; in short: as §1
IGROV-1 = experiment: Growth inhibition of human IGROV1 cells assessed as cell growth at 10 uM after 48 hrs by sulforhodamine B assay; assay type: functional; conditions: IGROV-1, 48 h, read-out: Activity; in short: as §1
RXF 393 = experiment: Growth inhibition of human RXF393 cells assessed as cell growth at 10 uM after 48 hrs by sulforhodamine B assay; assay type: functional; conditions: RXF 393, 48 h, read-out: Activity; in short: as §1
NCI-H23 = experiment: Growth inhibition of human NCI-H23 cells assessed as cell growth at 10 uM after 48 hrs by sulforhodamine B assay; assay type: functional; conditions: NCI-H23, 48 h, read-out: Activity; in short: as §1
MDA-MB-231 = experiment: Growth inhibition of human MDA-MB-231 cells assessed as cell growth at 10 uM after 48 hrs by sulforhodamine B assay; assay type: functional; conditions: MDA-MB-231, 48 h, read-out: Activity; in short: as §1
RPMI-8226 = experiment: Growth inhibition of human RPMI8226 cells assessed as cell growth at 10 uM after 48 hrs by sulforhodamine B assay; assay type: functional; conditions: RPMI-8226, 48 h, read-out: Activity; in short: as §1
DU-145 = experiment: Growth inhibition of human DU145 cells assessed as cell growth at 10 uM after 48 hrs by sulforhodamine B assay; assay type: functional; conditions: DU-145, 48 h, read-out: Activity; in short: as §1
HepG2 = experiment: Cytotoxicity in human HepG2 cells assessed as reduction in cell viability incubated for 48 hrs by MTT assay; assay type: functional, cell-based; conditions: HepG2, 48 h; in short: as §2
MCF7 = experiment: Growth inhibition of human MCF7 cells assessed as cell growth at 10 uM after 48 hrs by sulforhodamine B assay; assay type: functional; conditions: MCF7, 48 h, read-out: Activity; in short: as §1
MOLT-4 = experiment: Growth inhibition of human MOLT4 cells assessed as cell growth at 10 uM after 48 hrs by sulforhodamine B assay; assay type: functional; conditions: MOLT-4, 48 h, read-out: Activity; in short: as §1
OVCAR-8 = experiment: Growth inhibition of human OVCAR8 cells assessed as cell growth at 10 uM after 48 hrs by sulforhodamine B assay; assay type: functional; conditions: OVCAR-8, 48 h, read-out: Activity; in short: as §1
HOP-62 = experiment: Growth inhibition of human HOP62 cells assessed as cell growth at 10 uM after 48 hrs by sulforhodamine B assay; assay type: functional; conditions: HOP-62, 48 h, read-out: Activity; in short: as §1
NCI-H226 = experiment: Growth inhibition of human NCI-H226 cells assessed as cell growth at 10 uM after 48 hrs by sulforhodamine B assay; assay type: functional; conditions: NCI-H226, 48 h, read-out: Activity; in short: as §1
SR = experiment: Growth inhibition of human SR cells assessed as cell growth at 10 uM after 48 hrs by sulforhodamine B assay; assay type: functional; conditions: read-out: Activity
In short: (§3)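 NCI 60-cell-line panel from nine tumour types (leukaemia, lung, colon, CNS, melanoma, ovarian, renal, prostate, breast). Each compound was added at one single concentration, and cultures were incubated for 48 h. Results are reported as percent growth inhibition.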

SW-620 = experiment: Growth inhibition of human SW620 cells assessed as cell growth at 10 uM after 48 hrs by sulforhodamine B assay; assay type: functional; conditions: SW-620, 48 h, read-out: Activity; in short: as §3
HT-29 = experiment: Growth inhibition of human HT-29 cells assessed as cell growth at 10 uM after 48 hrs by sulforhodamine B assay; assay type: functional; conditions: HT-29, 48 h, read-out: Activity; in short: as §1
M14 = experiment: Growth inhibition of human M14 cells assessed as cell growth at 10 uM after 48 hrs by sulforhodamine B assay; assay type: functional; conditions: M14, 48 h, read-out: Activity; in short: as §1
HCT-116 = experiment: Growth inhibition of human HCT116 cells assessed as cell growth at 10 uM after 48 hrs by sulforhodamine B assay; assay type: functional; conditions: HCT-116, 48 h, read-out: Activity; in short: as §1
BT-549 = experiment: Growth inhibition of human BT549 cells assessed as cell growth at 10 uM after 48 hrs by sulforhodamine B assay; assay type: functional; conditions: BT-549, 48 h, read-out: Activity; in short: as §1
Hs-578T = experiment: Growth inhibition of human Hs 578T cells assessed as cell growth at 10 uM after 48 hrs by sulforhodamine B assay; assay type: functional; conditions: read-out: Activity; in short: as §1
MDA-MB-435 = experiment: Growth inhibition of human MDA-MB-435 cells assessed as cell growth at 10 uM after 48 hrs by sulforhodamine B assay; assay type: functional; conditions: MDA-MB-435, 48 h, read-out: Activity; in short: as §1
CCRF-CEM = experiment: Growth inhibition of human CCRF-CEM cells assessed as cell growth at 10 uM after 48 hrs by sulforhodamine B assay; assay type: functional; conditions: read-out: Activity; in short: as §1

SMILES | growth at 10 µM (NCI-H522) [%] | growth at 10 µM (COLO 205) [%] | growth at 10 µM (SF-268) [%] | IC50 (HL-60) [µM] | growth at 10 µM (HL-60(TB)) [%] | growth at 10 µM (HOP-92) [%] | growth at 10 µM (LOX IMVI) [%] | growth at 10 µM (ACHN) [%] | growth at 10 µM (MDA-MB-468) [%] | growth at 10 µM (OVCAR-4) [%] | growth at 10 µM (IGROV-1) [%] | growth at 10 µM (RXF 393) [%] | growth at 10 µM (NCI-H23) [%] | growth at 10 µM (MDA-MB-231) [%] | growth at 10 µM (RPMI-8226) [%] | growth at 10 µM (DU-145) [%] | IC50 (HepG2) [µM] | growth at 10 µM (MCF7) [%] | growth at 10 µM (MOLT-4) [%] | growth at 10 µM (OVCAR-8) [%] | further results
CCOc1ccc(-n2nc(C(=O)Nc3ccc(OC)c(O)c3)nc2-c2cc(OC)c(OC)c(OC)c2)cc1 | 70.3 | 109 | 94.1 | > 100 | 94.3 | 68.1 | 90.6 | 91.5 | 101 | 99.8 | 95.2 | 112 | 86.1 | 65.8 | 67.7 | 98.5 | 13.7 | 90.9 | 74.9 | 78.7 | growth at 10 µM (HOP-62): 99.3%; growth at 10 µM (NCI-H226): 96.5%; growth at 10 µM (SR): 68.5%; growth at 10 µM (SW-620): 104%; growth at 10 µM (HT-29): 99.2%; growth at 10 µM (M14): 103%; growth at 10 µM (HCT-116): 96.7%; growth at 10 µM (BT-549): 103%; growth at 10 µM (Hs-578T): 86.8%; growth at 10 µM (MDA-MB-435): 95%; growth at 10 µM (CCRF-CEM): 89.5%
COc1cccc(-n2nc(C(=O)NCc3ccccc3OC)nc2-c2cc(OC)c(OC)c(OC)c2)c1 | 60.5 | 101 | 95.5 | > 100 | 103 | 108 | 95.9 | 106 | 99.9 | 90.8 | 88.5 | 107 | 90.7 | 93 | 100 | 106 | 1.67 | 98.7 | 103 | 103 | growth at 10 µM (HOP-62): 85.9%; growth at 10 µM (NCI-H226): 96.8%; growth at 10 µM (SR): 93.8%; growth at 10 µM (SW-620): 111%; growth at 10 µM (HT-29): 81.3%; growth at 10 µM (M14): 99.8%; growth at 10 µM (HCT-116): 102%; growth at 10 µM (BT-549): 103%; growth at 10 µM (Hs-578T): 99.9%; growth at 10 µM (MDA-MB-435): 90.8%; growth at 10 µM (CCRF-CEM): 107%
CCOc1ccc(-n2nc(C(=O)NCc3cccc(OC)c3)nc2-c2cc(OC)c(OC)c(OC)c2)cc1 | 58.7 | 91.8 | 91.5 | 98.8 | 91 | 95.6 | 88.9 | 97.5 | 87.7 | 98.9 | 80.4 | 92.5 | 94.3 | 76.3 | 84.3 | 107 | 1.9 | 84.1 | 69.9 | 94.3 | growth at 10 µM (HOP-62): 72.4%; growth at 10 µM (NCI-H226): 89.4%; growth at 10 µM (SR): 72.5%; growth at 10 µM (SW-620): 108%; growth at 10 µM (HT-29): 73.5%; growth at 10 µM (M14): 92.9%; growth at 10 µM (HCT-116): 96%; growth at 10 µM (BT-549): 92.6%; growth at 10 µM (Hs-578T): 93.3%; growth at 10 µM (MDA-MB-435): 92.5%; growth at 10 µM (CCRF-CEM): 94.2%

Reference: ChEMBL document CHEMBL4138126, “Synthesis, antiproliferative, anti-tubulin activity, and docking study of new 1,2,4-triazoles as potential combretastatin analogues” (Eur J Med Chem, 2017)
